{"source": "ChEMBL document CHEMBL3045555", "about": "“Structure elucidation and antifungal activity of an anthracycline antibiotic, daunomycin, isolated from Actinomadura roseola” (J Agric Food Chem, 2000)", "key": {"Phytophthora capsici [1]": {"test_system": "Phytophthora capsici", "assay": "Antifungal activity against Phytophthora capsici in pepper plants assessed as decrease in Phytophthora blight disease at 100 ug/ml", "format": "functional, organism-based", "method_in_brief": "(§1)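 Pepper plants raised at 28 °C with 16 h light per day. Antibiotic in methanol, diluted, was sprayed onto plants at first-branch stage 1 day before inoculation. Stems were slit 1 cm above soil and covered with cotton soaked in 1 × 105 zoospores mL-1 P. capsici, then taped. Disease was rated daily on a 0–5 severity scale; values are means of 10 plants per treatment.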"}, "Phytophthora capsici [2]": {"test_system": "Phytophthora capsici", "assay": "Antifungal activity against Phytophthora capsici in pepper plants assessed as decrease in Phytophthora blight disease at 50 ug/ml", "format": "functional, organism-based", "method_in_brief": "as §1"}}, "note": "Calls of active or inactive are those of the source. The calls are words filed in the database; no cut-off is given here."}
{"smiles": "COCC(=O)N(c1c(C)cccc1C)C(C)C(=O)OC", "note": "(configuration not stated)", "values": [{"measurement": "Activity", "setting": "Phytophthora capsici [1]", "value": "Active"}, {"measurement": "Activity", "setting": "Phytophthora capsici [2]", "value": "Active"}]}
